What was measured:
[1] = biological target: T1, Lethal(3)malignant brain tumor-like protein 4 (Homo sapiens, UniProt Q8NA19); assay: Binding affinity to L3MBTL4 by chemiluminescent assay
T1 sequence (Q8NA19 whole entry): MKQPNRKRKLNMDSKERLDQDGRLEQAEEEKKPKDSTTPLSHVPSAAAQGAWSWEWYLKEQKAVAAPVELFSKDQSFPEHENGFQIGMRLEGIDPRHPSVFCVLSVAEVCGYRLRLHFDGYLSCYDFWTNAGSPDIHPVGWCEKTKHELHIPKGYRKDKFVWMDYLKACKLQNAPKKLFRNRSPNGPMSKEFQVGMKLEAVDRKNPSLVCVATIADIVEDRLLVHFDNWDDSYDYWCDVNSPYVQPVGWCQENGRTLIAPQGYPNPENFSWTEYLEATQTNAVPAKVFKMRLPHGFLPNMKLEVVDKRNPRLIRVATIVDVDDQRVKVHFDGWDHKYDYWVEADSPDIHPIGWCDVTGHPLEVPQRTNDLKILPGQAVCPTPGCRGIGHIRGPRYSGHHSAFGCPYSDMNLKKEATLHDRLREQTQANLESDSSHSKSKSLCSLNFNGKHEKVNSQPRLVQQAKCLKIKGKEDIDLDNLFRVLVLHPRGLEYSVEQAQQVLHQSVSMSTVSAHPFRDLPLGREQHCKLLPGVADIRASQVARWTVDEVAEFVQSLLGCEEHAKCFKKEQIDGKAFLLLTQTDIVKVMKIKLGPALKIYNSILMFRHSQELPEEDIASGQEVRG
Procedure, shortened: (§1)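 AlphaScreen bead-based chemiluminescent proximity assay measuring antagonism of methylated histone peptide binding to the MBT/methyl-lysine reader domain. The peptide is H3K9Me1, the same one used as FAM-labelled probe (H3 residues 1-15, monomethyl K9) in the FP assay. A separate counterscreen was run for compound interference with the assay signal.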

[2] = biological target: T2, Lethal(3)malignant brain tumor-like protein 3 (Homo sapiens, UniProt Q96JM7); assay: Binding affinity to L3MBTL3 by chemiluminescent assay; procedure, shortened: as §1
T2 sequence (Q96JM7 whole entry): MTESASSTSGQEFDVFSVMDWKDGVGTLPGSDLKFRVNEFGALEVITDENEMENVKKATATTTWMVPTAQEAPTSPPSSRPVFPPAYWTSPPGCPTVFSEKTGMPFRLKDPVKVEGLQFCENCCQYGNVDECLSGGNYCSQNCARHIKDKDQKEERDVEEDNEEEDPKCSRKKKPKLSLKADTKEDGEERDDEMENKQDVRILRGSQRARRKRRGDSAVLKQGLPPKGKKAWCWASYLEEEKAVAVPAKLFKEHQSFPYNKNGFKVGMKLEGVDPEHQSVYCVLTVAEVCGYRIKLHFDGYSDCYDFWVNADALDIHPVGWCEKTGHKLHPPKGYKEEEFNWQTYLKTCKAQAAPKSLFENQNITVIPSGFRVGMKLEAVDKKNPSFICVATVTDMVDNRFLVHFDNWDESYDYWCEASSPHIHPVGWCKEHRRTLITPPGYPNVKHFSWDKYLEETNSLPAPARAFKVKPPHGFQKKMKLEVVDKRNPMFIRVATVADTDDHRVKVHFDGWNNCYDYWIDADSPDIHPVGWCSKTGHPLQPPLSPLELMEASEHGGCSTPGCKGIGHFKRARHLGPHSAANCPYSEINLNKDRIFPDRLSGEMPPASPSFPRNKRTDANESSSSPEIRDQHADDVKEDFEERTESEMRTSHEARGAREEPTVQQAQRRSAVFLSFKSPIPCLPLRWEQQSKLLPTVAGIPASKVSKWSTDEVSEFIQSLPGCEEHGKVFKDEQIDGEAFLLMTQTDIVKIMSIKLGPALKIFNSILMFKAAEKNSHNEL

[3] = biological target: T3, Scm-like with four MBT domains protein 1 (Homo sapiens, UniProt Q9UHJ3); assay: Binding affinity to human SFMBT by chemiluminescent assay; procedure, shortened: as §1
T3 sequence (Q9UHJ3 whole entry): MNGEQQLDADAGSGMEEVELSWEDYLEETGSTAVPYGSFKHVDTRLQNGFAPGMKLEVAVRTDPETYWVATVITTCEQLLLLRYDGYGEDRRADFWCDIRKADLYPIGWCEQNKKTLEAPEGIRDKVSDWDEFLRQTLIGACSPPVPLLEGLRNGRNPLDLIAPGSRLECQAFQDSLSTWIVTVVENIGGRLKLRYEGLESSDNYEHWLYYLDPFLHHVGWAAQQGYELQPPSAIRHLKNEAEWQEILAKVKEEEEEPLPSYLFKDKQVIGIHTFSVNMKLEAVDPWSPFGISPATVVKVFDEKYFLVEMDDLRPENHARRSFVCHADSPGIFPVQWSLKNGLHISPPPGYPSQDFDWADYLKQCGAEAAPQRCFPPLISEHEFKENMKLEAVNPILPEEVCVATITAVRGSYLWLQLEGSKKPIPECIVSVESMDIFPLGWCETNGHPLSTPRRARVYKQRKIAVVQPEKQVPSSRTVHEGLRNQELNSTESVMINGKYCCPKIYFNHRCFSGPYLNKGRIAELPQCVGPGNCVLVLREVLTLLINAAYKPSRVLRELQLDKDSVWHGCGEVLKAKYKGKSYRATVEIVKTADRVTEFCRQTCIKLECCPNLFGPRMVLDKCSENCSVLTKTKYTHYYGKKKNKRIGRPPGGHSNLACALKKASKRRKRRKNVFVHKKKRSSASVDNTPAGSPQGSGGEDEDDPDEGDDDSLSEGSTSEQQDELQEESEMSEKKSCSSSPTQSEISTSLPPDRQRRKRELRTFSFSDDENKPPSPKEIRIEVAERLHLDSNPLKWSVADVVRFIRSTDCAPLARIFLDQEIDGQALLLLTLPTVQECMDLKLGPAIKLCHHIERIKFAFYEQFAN

[4] = biological target: MBT domain-containing protein 1 (Homo sapiens, UniProt Q05BQ5); assay: Binding affinity to MBTD1 by chemiluminescent assay; procedure, shortened: as §1
Sequence of MBT domain-containing protein 1 (Q05BQ5 whole entry, the tested form may be a part): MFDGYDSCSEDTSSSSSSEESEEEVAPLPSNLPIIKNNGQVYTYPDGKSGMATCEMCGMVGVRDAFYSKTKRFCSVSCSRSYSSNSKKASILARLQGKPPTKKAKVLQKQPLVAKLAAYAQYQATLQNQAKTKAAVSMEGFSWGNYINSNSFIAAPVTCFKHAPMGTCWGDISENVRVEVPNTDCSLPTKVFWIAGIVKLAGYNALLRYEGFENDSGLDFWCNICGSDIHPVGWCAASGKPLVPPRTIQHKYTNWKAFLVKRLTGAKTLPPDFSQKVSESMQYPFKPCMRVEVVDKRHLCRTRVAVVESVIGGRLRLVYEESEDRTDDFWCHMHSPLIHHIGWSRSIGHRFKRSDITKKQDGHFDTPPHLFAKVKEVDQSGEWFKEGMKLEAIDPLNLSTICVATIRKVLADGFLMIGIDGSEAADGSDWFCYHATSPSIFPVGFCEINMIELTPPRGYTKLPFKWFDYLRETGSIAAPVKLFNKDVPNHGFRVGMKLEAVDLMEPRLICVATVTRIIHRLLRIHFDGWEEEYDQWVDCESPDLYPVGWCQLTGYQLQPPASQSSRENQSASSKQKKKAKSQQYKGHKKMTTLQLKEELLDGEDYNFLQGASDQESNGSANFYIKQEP

[5] = biological target: T4, Chromobox protein homolog 7 (Homo sapiens, UniProt O95931); assay: Binding affinity to CBX7 by chemiluminescent assay; procedure, shortened: as §1
T4 sequence (O95931 whole entry): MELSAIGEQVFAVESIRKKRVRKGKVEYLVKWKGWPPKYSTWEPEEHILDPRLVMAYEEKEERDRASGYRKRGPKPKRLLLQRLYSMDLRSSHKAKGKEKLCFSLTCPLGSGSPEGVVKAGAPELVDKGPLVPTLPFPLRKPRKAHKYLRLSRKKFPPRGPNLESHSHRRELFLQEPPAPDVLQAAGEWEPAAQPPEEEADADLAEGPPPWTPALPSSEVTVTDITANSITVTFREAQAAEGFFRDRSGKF

[6] = biological target: PHD finger protein 13 (Homo sapiens, UniProt Q86YI8); assay: Binding affinity to PHF13 by chemiluminescent assay; procedure, shortened: as §1
Sequence of PHD finger protein 13 (Q86YI8 whole entry): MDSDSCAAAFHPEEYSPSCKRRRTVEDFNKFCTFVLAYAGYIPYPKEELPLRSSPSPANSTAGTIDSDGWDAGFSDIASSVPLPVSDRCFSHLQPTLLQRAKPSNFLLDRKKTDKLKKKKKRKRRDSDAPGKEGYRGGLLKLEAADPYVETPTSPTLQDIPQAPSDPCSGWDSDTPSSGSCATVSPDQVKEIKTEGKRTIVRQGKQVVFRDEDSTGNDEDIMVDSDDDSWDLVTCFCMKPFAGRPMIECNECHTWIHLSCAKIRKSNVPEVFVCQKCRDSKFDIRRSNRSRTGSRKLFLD

IC50 [3]	IC50 [4]	IC50 [5]	IC50 ([6]; read-out: IC50) [µM]	IC50 [6]	SMILES	IC50 [1]	IC50 [2] [µM]	IC50 ([1]; read-out: IC50) [µM]
Not Active	Not Active	Not Active	48	–	O=C(NCCCCCN1CCCC1)c1cncc(Br)c1	Not Active	28	–
Not Active	Not Active	Not Active	–	Not Active	O=C(c1cncc(Br)c1)N1CCC(N2CCCC2)CC1	–	35	69

From ChEMBL document CHEMBL1765036, “Small-molecule ligands of methyl-lysine binding proteins” (J Med Chem, 2011)
